Laboratory results as given in ChEMBL document CHEMBL3046968, “Combined strategy for phytotoxicity enhancement of benzoxazinones” (J Agric Food Chem, 2010).
The source made the active and inactive calls. The rule behind the calls is not given here.

Experiments:
Lepidium sativum [1] = test: Phytotoxicity against Lepidium sativum assessed as growth inhibition of root length at < 1 uM measured 4 days post treatment; assay type: functional, organism-based
Lepidium sativum [2] = test: Phytotoxicity against Lepidium sativum assessed as growth inhibition of root length measured 4 days post treatment; assay type: functional, organism-based; conditions: for IC50: 96 h
Method in brief: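 Cress bioassay run over 4 days in 90 mm Petri dishes with one filter-paper sheet. Seeds were in aqueous 10^-2 M MES buffer at pH 6.0, set with 1 M NaOH. DMSO stocks were diluted into buffer at 5 μL/mL to final concentrations of 1, 0.5, 0.1, 0.05 and 0.01 mM. Root length was recorded by an automated system. Values were fitted to a constant-slope sigmoidal curve against log concentration to obtain EC50.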

Solanum lycopersicum [3] = test: Phytotoxicity against Solanum lycopersicum (tomato) assessed as growth inhibition of root length measured 5 days post treatment; assay type: functional, organism-based
Method in brief: (§1)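 Lettuce or tomato seeds were grown for 5 days on one filter-paper sheet in 90 mm dishes. The medium was aqueous 10^-2 M MES adjusted to pH 6.0 with NaOH. Compounds were taken from DMSO stocks and diluted into buffer (5 μL DMSO/mL), giving final levels of 1, 0.5, 0.1, 0.05 and 0.01 mM. Root length was acquired automatically. EC50 came from a constant-slope sigmoidal dose-response fit versus log concentration.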

Allium cepa [4] = test: Phytotoxicity against Allium cepa (onion) assessed as growth inhibition of root length measured 7 days post treatment; assay type: functional, organism-based; conditions: for IC50: 168 h
Method in brief: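 Onion seeds germinated in 90 mm Petri dishes on one filter-paper sheet, in aqueous 10^-2 M MES buffer brought to pH 6.0 with NaOH. Compounds were dissolved in DMSO and diluted into buffer (5 μL DMSO/mL) to test concentrations of 1, 0.5, 0.1, 0.05 and 0.01 mM. Root length was recorded after 7 days by automated image acquisition. EC50 was derived from a constant-slope sigmoidal fit on a log concentration scale.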

Allium cepa [5] = test: Phytotoxicity against Allium cepa (onion) assessed as growth inhibition of root length at 1 uM measured 7 days post treatment; assay type: functional; conditions: 168 h, read-out: GI
Lactuca sativa [6] = test: Phytotoxicity against Lactuca sativa (lettuce) assessed as growth inhibition of root length measured 5 days post treatment; assay type: functional, organism-based; method in brief: as §1
Allium cepa [7] = test: Phytotoxicity against Allium cepa (onion) assessed as growth inhibition of root length at 1 to 5 uM measured 7 days post treatment; assay type: functional, organism-based
Method in brief: (§2)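 Seeds germinated in Petri dishes on one filter-paper sheet, in aqueous solution buffered with 10^-2 M MES and brought to pH 6.0 with NaOH. Compounds were dissolved in DMSO, then diluted into buffer (5 μL DMSO/mL). Root length was recorded by automated image acquisition with statistical analysis.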

Solanum lycopersicum [8] = test: Phytotoxicity against Solanum lycopersicum (tomato) assessed as growth inhibition of root length at 1 to 5 uM measured 5 days post treatment; assay type: functional, organism-based; method in brief: as §2
Lactuca sativa [9] = test: Phytotoxicity against Lactuca sativa (lettuce) assessed as growth inhibition of root length at 5 uM measured 5 days post treatment; assay type: functional; conditions: 120 h, read-out: GI; method in brief: as §2
Lactuca sativa [10] = test: Phytotoxicity against Lactuca sativa (lettuce) assessed as growth inhibition of root length at 1 to 5 uM measured 5 days post treatment; assay type: functional, organism-based; method in brief: as §2
Solanum lycopersicum [11] = test: Phytotoxicity against Solanum lycopersicum (tomato) assessed as growth inhibition of root length at 1 uM measured 5 days post treatment; assay type: functional; conditions: 120 h, read-out: GI; method in brief: as §2

SMILES | growth inhibition (GI) (Lepidium sativum [1]) | growth inhibition (GI) (Lepidium sativum [2]) | IC50 (Lepidium sativum [2]) [nM] | growth inhibition (GI) (Solanum lycopersicum [3]) | IC50 (Solanum lycopersicum [3]; 120 h) [nM] | growth inhibition (GI) (Allium cepa [4]) | IC50 (Allium cepa [4]) [nM] | inhibition of growth at 1 µM (Allium cepa [5]) [%] | growth inhibition (GI) (Lactuca sativa [6]) | growth inhibition (GI) (Allium cepa [7]) | growth inhibition (GI) (Solanum lycopersicum [8]) | inhibition of growth at 5 µM (Lactuca sativa [9]) [%] | growth inhibition (GI) (Lactuca sativa [10]) | inhibition of growth at 1 µM (Solanum lycopersicum [11]) [%]
CCC1Oc2ccc(Cl)cc2N(O)C1=O [6-Cl-2-Et-D-DIBOA] | Active | Active | 400 | Active | 2300 | Active | 1600 | 60 | Active | – | – | – | – | –
O=C1C(c2ccccc2)Oc2ccc(Cl)cc2N1O (stereo not drawn) | – | Active | – | Active | – | Active | – | – | Active | – | – | – | – | –
CCC(=O)ON1C(=O)COc2c(Cl)cccc21 | – | Active | – | Active | – | Active | – | – | Active | – | – | – | – | –
CCC1Oc2ccc(F)cc2N(O)C1=O [6-F-2-Et-D-DIBOA] | – | Active | 1000 | Active | – | Active | 1300 | 50 | Active | – | – | – | – | –
CCCON1C(=O)COc2ccc(Cl)cc21 [6-Cl-4-Pr-D-DIBOA] | – | Active | 60 | Active | – | Active | 200 | 50 | Active | Active | Active | 50 | Active | 50
CCCCC(=O)ON1C(=O)COc2ccc(F)cc21 | – | Active | – | Active | – | Active | – | – | Active | – | – | – | – | –
CCCCC(=O)ON1C(=O)COc2ccc(Cl)cc21 [6-Cl-4-Val-D-DIBOA] | Active | Active | 60 | Active | – | Active | 200 | 90 | Active | Active | Active | 50 | Active | 50
CCC1Oc2c(Cl)cccc2N(O)C1=O (stereo not drawn) | – | Active | – | Active | – | Active | – | – | Active | – | – | – | – | –
CCCC1Oc2c(Cl)cccc2N(O)C1=O (stereo not drawn) | – | Active | – | Active | – | Active | – | – | Active | – | – | – | – | –
O=C1C(c2ccccc2)Oc2c(Cl)cccc2N1O (stereo not drawn) | – | Active | – | Active | – | Active | – | – | Active | – | – | – | – | –
CCC(=O)ON1C(=O)COc2ccc(F)cc21 | Active | Active | – | Active | – | Active | – | – | Active | – | – | – | – | –
CCCC1Oc2ccc(Cl)cc2N(O)C1=O (stereo not drawn) | – | Active | – | Active | – | Active | – | – | Active | – | – | – | – | –
O=C1C(c2ccccc2)Oc2ccc(F)cc2N1O (stereo not drawn) | – | Active | – | Active | – | Active | – | – | Active | – | – | – | – | –
